Published values from different studies.
Compare with care: the assays were run in different laboratories.
Target: Serine/threonine-protein kinase PknB (pknB, Mycobacterium tuberculosis, UniProt P9WI81)

| SMILES | test | conditions | remaining binding [%] |
| --- | --- | --- | --- |
| CN(C)CC#Cc1ccc(OCCCc2sc(N3CCc4cccc(C(=O)Nc5nc6ccccc6s5)c4C3)nc2C(=O)O)c(F)c1 | cell-free assay, competition with immobilised ligand | 1 µM | 100 |
| C[C@@H]1CCN(c2nccc(-c3cnn4ncccc34)n2)C1 | binding | 1 µM | 100 |
| COc1cc(-c2cn(C3CCc4c(F)cccc4N(CC(F)(F)F)C3=O)nn2)ccc1-n1cnc(C)c1 (stereo not drawn) | cell-free assay, competition with immobilised ligand | 1 µM | 82 |
| CCN1CCN(Cc2ccc(C(=O)Nc3ccc(C)c(Oc4ccc5c(c4)CC(=O)N5)c3)cc2C(F)(F)F)CC1 | binding, competition with immobilised ligand | 1 µM | 100 |
| CN(CCCC(F)(F)F)c1nccc(-c2cnn3ncccc23)n1 | binding | 1 µM | 89 |
| Cc1nn(C)cc1-c1nc2c(N3CCN(Cc4ccc(Cl)cc4)CC3)c(Cl)cnc2[nH]1 | binding, competition with immobilised ligand | 1 µM | 56 |
| Cc1c(NC(=O)c2cc(C(N)=O)nc3cc(F)ccc23)c(C(F)(F)F)nn1Cc1ccc(C#N)cc1 | cell-free assay, competition with immobilised ligand | 1 µM | 78 |
| COc1cnc(Nc2cccc(S(N)(=O)=O)c2)nc1N1CCN(c2ccccc2)CC1 | binding, competition with immobilised ligand | 1 µM | 99 |
| O=C(Nc1cccnn1)N1CCC(=Cc2cccc(Oc3ccc(C(F)(F)F)cn3)c2)CC1 | cell-free assay, competition with immobilised ligand | 1 µM | 95 |
| CN(c1nccc(-c2cnn3ncccc23)n1)C1CC1 | binding | 1 µM | 100 |
| FC(F)(F)Oc1cccc(-c2cnc3ccc(-c4ccncc4)nn23)c1 | cell-free assay, competition with immobilised ligand | 5 µM | 31 |
| N[C@@H]1CCN(c2nccc(-c3cnn4ncccc34)n2)C1 | binding | 1 µM | 100 |
| O=C(Nc1c[nH]nc1C(=O)NC1CCNCC1)c1cc(F)cc(F)c1 | binding, competition with immobilised ligand | 1 µM | 100 |
| COc1ccnn2ncc(-c3ccnc(N(C)C)n3)c12 | binding | 1 µM | 100 |
| C[C@@H](c1ccc(-n2cnc3c(N)ncnc32)cc1)N1CCc2nn(C)c(Cc3ccccc3)c2C1=O | binding, competition with immobilised ligand | 0.1 µM | 96 |
